MIC and T/C data for 18 compounds are collected here from ChEMBL document CHEMBL1140274, “Synthesis of (1,4)-naphthoquinono-[3,2-c]-1H-pyrazoles and their (1,4)-naphthohydroquinone derivatives as antifungal, antibacterial, and anticancer agents” (2005).

For assay [1], the system named is Candida parapsilosis. The assay can be described thus: In-vitro minimum inhibitory concentration against the growth of Candida parapsilosis (ATCC 22019). The class given is functional. To be noted: Lodderomyces parapsilosis. The essentials:
(§1)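 Broth microdilution following NCCLS, run in 96-well plates with RPMI 1640 medium buffered with MOPS. The MIC was the endpoint against each fungal isolate.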

For assay [2], the system named is Candida albicans. The assay can be described thus: In-vitro minimum inhibitory concentration against the growth of Candida albicans. In kind it is functional. The essentials:
as §1

Assay [3] deals with Escherichia coli. As to the kind of experiment: In-vitro minimum inhibitory concentration against the growth of Escherichia coli. The class given is functional. The essentials: (§2)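 Broth microdilution following NCCLS against each bacterial strain, with the MIC taken as the endpoint.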
The subject of assay [4] is Sporothrix schenckii. As to the kind of experiment: In-vitro minimum inhibitory concentration against the growth of Sporothrix schenckii. The class given is functional. The essentials:
as §1

Assay [5] has as its system Aspergillus fumigatus. As to the kind of experiment: In-vitro minimum inhibitory concentration against the growth of Aspergillus fumigatus. In kind it is functional. The essentials: as §1
Assay [6] concerns Klebsiella pneumoniae. The assay can be described thus: In-vitro minimum inhibitory concentration against the growth of Klebsiella pneumoniae. The class given is functional. The essentials:
as §2

The test system of assay [7] is Staphylococcus aureus. As to the kind of experiment: In-vitro minimum inhibitory concentration against the growth of Staphylococcus aureus. The class given is functional. The essentials: as §2
For assay [8], the system named is Pseudomonas aeruginosa. As to the kind of experiment: In-vitro minimum inhibitory concentration against the growth of Pseudomonas aeruginosa. In kind it is functional. The essentials:
as §2

Assay [9] concerns Enterococcus faecalis. The assay can be described thus: In-vitro minimum inhibitory concentration against the growth of Streptococcus faecalis. In kind it is functional. The essentials:
as §2

The test system of assay [10] is Cryptococcus neoformans. The assay can be described thus: In-vitro minimum inhibitory concentration against the growth of Cryptococcus neoformans. In kind it is functional. The essentials:
as §1

For assay [11], the system named is Trichophyton benhamiae. The assay can be described thus: In-vitro minimum inhibitory concentration against the growth of Trichophyton mentagrophytes. In kind it is functional, Trichophyton mentagraphytes. The essentials:
as §1

Assay [12] deals with Rattus norvegicus. As to the kind of experiment: Anticancer activity against Walker 256 carcinosarcoma in rats at a dose of 50 mg/kg [Inactive]. In kind it is functional.
Assay [13] deals with Rattus norvegicus. The assay can be described thus: Anticancer activity against Walker 256 carcinosarcoma in rats at a dose of 10 mg/kg [Active]. The class given is functional.

A word on the MIC: it is the smallest concentration in the dilution series that meets the test's criterion for growth inhibition. Read a low MIC as inhibition by little substance. As a reminder, the T/C is the ratio of treated to control.

Converted amounts (≈) assume the structure as drawn. Where only a bound is given, the exact number is not on record here.

For `CCOC(=O)c1[nH]nc2c1C(=O)c1ccccc1C2=O`, the minimum inhibitory concentration (MIC) is more than 50 µg/mL in assay [1]; more than 50 µg/mL in assay [2]; 25 µg/mL (≈ 92.5 µM) in assay [3]; more than 50 µg/mL in assay [4]; more than 50 µg/mL in assay [5]; 12.5 µg/mL (≈ 46.3 µM) in [6]. Besides, the MIC is 25 µg/mL (≈ 92.5 µM) in assay [7]; more than 50 µg/mL in assay [8]; 12.5 µg/mL (≈ 46.3 µM) in assay [9]; more than 50 µg/mL in assay [10]; more than 50 µg/mL in assay [11].

On to `NNC(=O)c1[nH]nc2c(O)c3ccccc3c(O)c12`, for which the minimal inhibitory concentration (MIC) in assay [1] is more than 50 µg/mL; in assay [2] it was 25 µg/mL (≈ 96.8 µM); in assay [3], more than 50 µg/mL; in [4] it was more than 50 µg/mL; in assay [5] it was more than 50 µg/mL; in assay [6] it was more than 50 µg/mL. For the same compound, the MIC in assay [7] is more than 50 µg/mL; in [8] it was more than 50 µg/mL; in assay [9], more than 50 µg/mL; in assay [10], 25 µg/mL (≈ 96.8 µM); in assay [11], more than 50 µg/mL.

On to `O=C1c2ccccc2C(=O)c2c1n[nH]c2C(=O)NNc1ccccc1`, for which the MIC in assay [1] is more than 50 µg/mL; in [2], more than 50 µg/mL; in assay [3], more than 50 µg/mL; in assay [4], more than 50 µg/mL; in [5], more than 50 µg/mL; in assay [6], 12.5 µg/mL (≈ 37.6 µM). Further, the minimum inhibitory concentration (MIC) is more than 50 µg/mL in assay [7]; more than 50 µg/mL in [8]; 25 µg/mL (≈ 75.2 µM) in assay [9]; more than 50 µg/mL in assay [10]; more than 50 µg/mL in assay [11].

`CCOC(=O)c1[nH]nc2c(O)c3ccccc3c(O)c12`: the MIC is 12.5 µg/mL (≈ 45.9 µM) in [1]; 6.25 µg/mL (≈ 23 µM) in assay [2]; 6.25 µg/mL (≈ 23 µM) in [3]; 50 µg/mL (≈ 184 µM) in assay [4]; 25 µg/mL (≈ 91.8 µM) in assay [5]; 6.25 µg/mL (≈ 23 µM) in assay [6]. Further, the minimal inhibitory concentration (MIC) was 25 µg/mL (≈ 91.8 µM) in assay [7]; more than 50 µg/mL in assay [8]; 25 µg/mL (≈ 91.8 µM) in assay [9]; 6.25 µg/mL (≈ 23 µM) in [10]; 25 µg/mL (≈ 91.8 µM) in assay [11].

Compound `O=C1c2ccccc2C(=O)c2[nH]ncc21` gave a T/C in assay [12] of 115%.

Turning to `NC[C@H]1O[C@H](O[C@H]2[C@H](O)[C@@H](O[C@H]3O[C@H](CO)[C@@H](O)[C@H](N)[C@H]3O)[C@H](N)C[C@@H]2N)[C@H](O)[C@@H](O)[C@@H]1O` [KANAMYCIN], the MIC in [3] was 16 µg/mL (≈ 33 µM); in assay [6], 32 µg/mL (≈ 66 µM); in assay [7], 2 µg/mL (≈ 4.13 µM); in assay [8], more than 128 µg/mL.

For the compound `OC(Cn1cncn1)(Cn1cncn1)c1ccc(F)cc1F` [FLUCONAZOLE], the MIC in [1] came to 2 µg/mL (≈ 6.53 µM); in [2], 1 µg/mL (≈ 3.27 µM); in assay [4], 2 µg/mL (≈ 6.53 µM); in [5], 2 µg/mL (≈ 6.53 µM); in [10], 1 µg/mL (≈ 3.27 µM); in assay [11], 0.5 µg/mL (≈ 1.63 µM).

As for `Clc1ccc(COC(Cn2ccnc2)c2ccc(Cl)cc2Cl)c(Cl)c1` (stereo not given) [MICONAZOLE], the MIC in assay [2] was 25 µg/mL (≈ 60.1 µM); in assay [5], 12.5 µg/mL (≈ 30 µM); in assay [10], 12.5 µg/mL (≈ 30 µM); in [11], less than 0.78 µg/mL.

Turning to `O=C1c2ccccc2C(=O)c2c1n[nH]c2C(=O)NCCO`, the MIC is more than 50 µg/mL in assay [1]; more than 50 µg/mL in [2]; 25 µg/mL (≈ 87.6 µM) in assay [3]; more than 50 µg/mL in assay [4]; more than 50 µg/mL in assay [5]; 25 µg/mL (≈ 87.6 µM) in [6]. For the same compound, the minimum inhibitory concentration (MIC) in [7], in assay [8], in [9], in [10] and in [11] was more than 50 µg/mL throughout.

In the case of `CNC(=O)c1[nH]nc2c1C(=O)c1ccccc1C2=O`, the MIC in [1] is 50 µg/mL (≈ 196 µM); in assay [2] it was more than 50 µg/mL; in assay [3], more than 50 µg/mL; in [4], more than 50 µg/mL; in [5] it was more than 50 µg/mL; in assay [6] it was 25 µg/mL (≈ 97.9 µM). The MIC in [7], in [8], in assay [9], in [10] and in assay [11] was more than 50 µg/mL throughout.

As for `CCCCNC(=O)c1[nH]nc2c1C(=O)c1ccccc1C2=O`, the minimum inhibitory concentration (MIC) in assay [1], in [2], in [3], in [4], in assay [5] and in assay [6] was more than 50 µg/mL throughout. The MIC in [7], in assay [8], in assay [9], in [10] and in assay [11] was more than 50 µg/mL in each case.

As for `O=C(NNc1ccc([N+](=O)[O-])cc1[N+](=O)[O-])c1[nH]nc2c(O)c3ccccc3c(O)c12`, the minimum inhibitory concentration (MIC) was more than 50 µg/mL in assay [1]; 25 µg/mL (≈ 58.9 µM) in assay [2]; more than 50 µg/mL in assay [3]; more than 50 µg/mL in assay [4]; more than 50 µg/mL in assay [5]; more than 50 µg/mL in assay [6]. In addition, the MIC in assay [7], in [8], in assay [9], in assay [10] and in assay [11] was more than 50 µg/mL in each case.

For the compound NYSTATIN, the minimum inhibitory concentration (MIC) came to 7.8 µg/mL in assay [2], 13.2 µg/mL in [4] and 3.5 µg/mL in assay [10].

In assay [13], `O=C1C=CC(=O)c2c(O)ccc(O)c21` [NAPHTHAZALIN] registered a T/C of 37%.

Consider `C=CCNC(=O)c1[nH]nc2c1C(=O)c1ccccc1C2=O`, for which the minimal inhibitory concentration (MIC) is more than 50 µg/mL in [1]; more than 50 µg/mL in assay [2]; 12.5 µg/mL (≈ 44.4 µM) in assay [3]; more than 50 µg/mL in assay [4]; more than 50 µg/mL in assay [5]; 12.5 µg/mL (≈ 44.4 µM) in assay [6]. Besides, the MIC in [7], in assay [8], in assay [9], in assay [10] and in assay [11] was more than 50 µg/mL in each case.

As for GENTAMICIN, the MIC in assay [6] came out at 0.39 µg/mL; in assay [7], 0.78 µg/mL; in [8], 0.78 µg/mL.

For `NNC(=O)c1[nH]nc2c1C(=O)c1ccccc1C2=O`, the MIC in assay [1], in assay [2], in assay [3], in [4], in [5] and in assay [6] was more than 50 µg/mL throughout. Further, the MIC in [7], in assay [8], in [9], in assay [10] and in assay [11] was more than 50 µg/mL each time.

Take `C[C@@H]1[C@H](O)[C@@H](C)/C=C/C=C/C=C/C=C/C=C/C=C/C=C/[C@H](O[C@@H]2O[C@H](C)[C@@H](O)[C@H](N)[C@@H]2O)C[C@@H]2O[C@](O)(C[C@@H](O)C[C@@H](O)[C@H](O)CC[C@@H](O)C[C@@H](O)CC(=O)O[C@H]1C)C[C@H](O)[C@H]2C(=O)O` [AMPHOTERICIN B]: the minimal inhibitory concentration (MIC) in assay [2] was determined as 0.39 µg/mL (≈ 0.422 µM); in assay [10], 0.78 µg/mL (≈ 0.844 µM); in [11] it was 1.56 µg/mL (≈ 1.69 µM).
